What was measured:
[1] = Oral bioavailability; type: ADME, organism-based; conditions: rat, in vivo
[2] = Half life was determined; type: ADME, organism-based; conditions: rat, in vivo
Cytochrome P450 2C9 = Cytochrome P450 2C9 (Homo sapiens, UniProt P11712); experiment: Inhibition of human cytochrome P450 2C9; type: ADME
Cytochrome P450 3A4 = Cytochrome P450 3A4 (Homo sapiens, UniProt P08684); experiment: Inhibition of human cytochrome P450 3A4; type: ADME
Cytochrome P450 1A2 = biological target: T1, Cytochrome P450 1A2 (Homo sapiens, UniProt P05177); experiment: Inhibition of human cytochrome P450 1A2; type: ADME
T1 sequence (P05177 whole entry): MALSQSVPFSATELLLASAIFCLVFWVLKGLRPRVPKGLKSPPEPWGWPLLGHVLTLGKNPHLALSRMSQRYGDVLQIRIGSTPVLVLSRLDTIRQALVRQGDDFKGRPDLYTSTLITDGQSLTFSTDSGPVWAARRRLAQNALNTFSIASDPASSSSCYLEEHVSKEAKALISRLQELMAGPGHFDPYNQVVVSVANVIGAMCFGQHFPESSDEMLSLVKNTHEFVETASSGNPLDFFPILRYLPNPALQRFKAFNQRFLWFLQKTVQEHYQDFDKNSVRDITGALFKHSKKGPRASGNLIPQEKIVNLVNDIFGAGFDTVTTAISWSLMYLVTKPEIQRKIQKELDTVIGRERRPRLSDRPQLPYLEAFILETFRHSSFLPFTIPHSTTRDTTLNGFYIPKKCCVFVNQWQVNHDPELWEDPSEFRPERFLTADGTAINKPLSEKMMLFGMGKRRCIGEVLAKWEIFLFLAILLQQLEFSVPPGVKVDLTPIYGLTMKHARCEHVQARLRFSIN

[3] = biological target: Mast/stem cell growth factor receptor Kit (Homo sapiens, UniProt P10721); experiment: Inhibition of human c-Kit kinase
Outline: (§1)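 In-house kinase selectivity panel against human kinases; IC50 (µM) determined.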

Cytochrome P450 2D6 = Cytochrome P450 2D6 (Homo sapiens, UniProt P10635); experiment: Inhibition of human cytochrome P450 2D6; type: ADME
Cytochrome P450 2D6, sequence (P10635 whole entry): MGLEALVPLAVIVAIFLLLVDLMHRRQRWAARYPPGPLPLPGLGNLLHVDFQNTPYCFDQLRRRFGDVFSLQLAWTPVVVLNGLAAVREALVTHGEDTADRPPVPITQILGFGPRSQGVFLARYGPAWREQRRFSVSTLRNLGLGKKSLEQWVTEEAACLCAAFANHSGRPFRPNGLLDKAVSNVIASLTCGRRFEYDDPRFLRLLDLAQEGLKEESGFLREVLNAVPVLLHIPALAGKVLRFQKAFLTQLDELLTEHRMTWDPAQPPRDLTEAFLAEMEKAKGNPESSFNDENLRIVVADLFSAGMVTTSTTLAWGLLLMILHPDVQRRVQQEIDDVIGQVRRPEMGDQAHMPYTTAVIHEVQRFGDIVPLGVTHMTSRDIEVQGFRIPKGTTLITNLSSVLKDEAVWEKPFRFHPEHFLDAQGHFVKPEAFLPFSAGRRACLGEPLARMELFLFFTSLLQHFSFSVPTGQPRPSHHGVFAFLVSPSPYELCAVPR

[4] = biological target: Cyclin-dependent kinase 1 (Homo sapiens, UniProt P06493); experiment: Inhibition of human cyclin-dependent kinase 1; outline: as §1
[5] = biological target: T2, Epidermal growth factor receptor (Homo sapiens, UniProt P00533); experiment: Inhibition of human Epidermal growth factor receptor, HER-1
[6] = biological target: T2, Epidermal growth factor receptor; experiment: Inhibition of human epidermal growth factor receptor
[7] = biological target: Insulin-like growth factor 1 receptor (Homo sapiens, UniProt P08069); experiment: Inhibition of human insulin-like growth factor I receptor; outline: as §1
Insulin-like growth factor 1 receptor, sequence (P08069 31-736 limits assumed): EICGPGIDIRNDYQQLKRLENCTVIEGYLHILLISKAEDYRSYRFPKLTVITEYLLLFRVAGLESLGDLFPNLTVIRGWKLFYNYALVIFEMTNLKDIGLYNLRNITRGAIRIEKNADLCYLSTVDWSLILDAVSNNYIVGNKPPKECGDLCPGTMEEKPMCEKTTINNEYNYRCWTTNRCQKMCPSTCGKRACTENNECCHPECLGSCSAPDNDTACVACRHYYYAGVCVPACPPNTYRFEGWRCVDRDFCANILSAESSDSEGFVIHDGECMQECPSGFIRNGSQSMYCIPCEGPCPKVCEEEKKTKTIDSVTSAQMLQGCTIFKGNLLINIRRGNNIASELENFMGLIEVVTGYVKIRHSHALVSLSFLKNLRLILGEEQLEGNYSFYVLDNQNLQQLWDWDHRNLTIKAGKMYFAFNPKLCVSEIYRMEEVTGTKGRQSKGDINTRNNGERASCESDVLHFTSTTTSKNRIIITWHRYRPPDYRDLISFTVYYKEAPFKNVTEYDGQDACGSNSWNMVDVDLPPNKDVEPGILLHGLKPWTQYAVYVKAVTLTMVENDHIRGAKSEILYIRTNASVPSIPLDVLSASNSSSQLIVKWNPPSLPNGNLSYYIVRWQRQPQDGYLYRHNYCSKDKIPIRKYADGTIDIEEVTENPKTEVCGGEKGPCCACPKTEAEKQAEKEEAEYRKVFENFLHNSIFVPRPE
Insulin-like growth factor 1 receptor, sequence (P08069 741-1367 limits assumed): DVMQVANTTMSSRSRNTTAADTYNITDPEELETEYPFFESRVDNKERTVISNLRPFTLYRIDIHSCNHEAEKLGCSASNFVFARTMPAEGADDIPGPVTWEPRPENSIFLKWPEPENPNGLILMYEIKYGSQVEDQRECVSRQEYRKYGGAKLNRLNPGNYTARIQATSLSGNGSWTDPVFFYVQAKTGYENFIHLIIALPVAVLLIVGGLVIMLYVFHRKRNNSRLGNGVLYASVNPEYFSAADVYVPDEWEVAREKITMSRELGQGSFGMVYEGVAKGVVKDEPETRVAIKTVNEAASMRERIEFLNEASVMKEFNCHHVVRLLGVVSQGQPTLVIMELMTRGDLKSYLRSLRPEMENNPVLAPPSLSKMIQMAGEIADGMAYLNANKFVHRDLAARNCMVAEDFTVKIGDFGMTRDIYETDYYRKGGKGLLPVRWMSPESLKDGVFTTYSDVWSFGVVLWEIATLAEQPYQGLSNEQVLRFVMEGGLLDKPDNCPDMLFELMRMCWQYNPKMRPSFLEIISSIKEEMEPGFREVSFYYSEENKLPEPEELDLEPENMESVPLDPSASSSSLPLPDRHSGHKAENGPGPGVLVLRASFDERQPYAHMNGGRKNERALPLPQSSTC

[8] = biological target: Hepatocyte growth factor receptor (Homo sapiens, UniProt P08581); experiment: Inhibition of human Met proto-oncogene tyrosine kinase
Mus musculus [9] = experiment: Dose required to inhibit of LPS (20 mg/kg, injected i.v. 1 hr […] dosing) induced TNF-alpha release in mice upon oral administration; type: functional
Mus musculus [10] = experiment: Inhibition of LPS induced TNF-alpha release in mice following p.o. administration.; type: functional; set-up: concentration or dose not given beside the values
Outline: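 LPS (20 mg/kg) given i.v. 1 h after dosing. Blood taken 1 h later; plasma TNF-α by mouse-specific ELISA. Reported as % inhibition or as ED50 (mg/kg p.o.).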

[11] = biological target: Mitogen-activated protein kinase 14 (Mus musculus, UniProt P47811); experiment: Inhibition of murine phosphorylated His-Mitogen-activated protein kinase p38 alpha.
[12] = biological target: Prostaglandin G/H synthase 1 (Homo sapiens, UniProt P23219); experiment: Inhibition of human prostaglandin G/H synthase 1, COX-1
Prostaglandin G/H synthase 1, sequence (P23219 whole entry): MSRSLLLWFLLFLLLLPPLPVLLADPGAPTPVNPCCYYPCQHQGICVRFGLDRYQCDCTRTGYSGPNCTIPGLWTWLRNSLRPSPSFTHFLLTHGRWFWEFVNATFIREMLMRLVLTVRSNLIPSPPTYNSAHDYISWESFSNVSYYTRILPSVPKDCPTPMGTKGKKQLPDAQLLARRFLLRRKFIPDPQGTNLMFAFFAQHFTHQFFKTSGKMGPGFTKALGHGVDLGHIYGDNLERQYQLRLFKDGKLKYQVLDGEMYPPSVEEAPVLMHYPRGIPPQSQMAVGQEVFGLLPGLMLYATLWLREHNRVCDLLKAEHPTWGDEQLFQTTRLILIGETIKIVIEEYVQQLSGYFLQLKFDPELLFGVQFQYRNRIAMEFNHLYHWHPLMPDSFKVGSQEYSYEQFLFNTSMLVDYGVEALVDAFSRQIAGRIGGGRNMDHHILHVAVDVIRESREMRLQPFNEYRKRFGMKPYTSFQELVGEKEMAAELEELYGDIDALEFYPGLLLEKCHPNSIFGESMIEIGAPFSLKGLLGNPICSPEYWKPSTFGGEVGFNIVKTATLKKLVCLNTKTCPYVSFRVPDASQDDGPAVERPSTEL

[13] = biological target: RAF proto-oncogene serine/threonine-protein kinase (Homo sapiens, UniProt P04049); experiment: Inhibition of human RAF proto-oncogene serine/threonine-protein kinase; outline: as §1
Rattus norvegicus [14] = experiment: Percent swelling of joints in rats immunized with Mycobacterium tuberculosis was determined on day 20 after 25 mg/kg peroral administration; type: functional; conditions: route oral
Outline: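 Female Wistar rats (adjuvant-induced arthritis) immunized with Mycobacterium tuberculosis on day 0; compounds given orally at 25 mg/kg twice daily (2 × 25 mg/kg p.o. per day) from day 14 to day 20; joint swelling measured on day 20 and expressed as % swelling.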

[15] = biological target: Proto-oncogene tyrosine-protein kinase Src (Homo sapiens, UniProt P12931); experiment: Inhibition of human c-Src; outline: as §1
Proto-oncogene tyrosine-protein kinase Src, sequence (P12931 2-536 limits assumed): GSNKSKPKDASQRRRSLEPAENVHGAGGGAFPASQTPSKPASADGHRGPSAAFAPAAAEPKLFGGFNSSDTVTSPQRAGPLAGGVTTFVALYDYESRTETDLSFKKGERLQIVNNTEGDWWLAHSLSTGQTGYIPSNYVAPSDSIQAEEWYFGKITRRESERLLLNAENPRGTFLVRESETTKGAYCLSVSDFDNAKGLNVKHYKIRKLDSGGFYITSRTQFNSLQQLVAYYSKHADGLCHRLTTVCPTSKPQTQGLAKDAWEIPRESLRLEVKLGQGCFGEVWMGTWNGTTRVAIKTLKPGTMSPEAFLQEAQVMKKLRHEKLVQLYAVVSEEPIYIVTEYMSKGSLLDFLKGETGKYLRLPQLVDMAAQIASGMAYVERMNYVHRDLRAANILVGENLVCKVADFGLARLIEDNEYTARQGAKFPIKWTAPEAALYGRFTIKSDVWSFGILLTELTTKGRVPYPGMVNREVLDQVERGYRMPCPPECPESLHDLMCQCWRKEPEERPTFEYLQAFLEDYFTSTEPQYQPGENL

[16] = biological target: Mitogen-activated protein kinase 8 (Homo sapiens, UniProt P45983); experiment: Inhibition of human c-Jun N-terminal kinase 1; outline: as §1
Mitogen-activated protein kinase 8, sequence (P45983 whole entry): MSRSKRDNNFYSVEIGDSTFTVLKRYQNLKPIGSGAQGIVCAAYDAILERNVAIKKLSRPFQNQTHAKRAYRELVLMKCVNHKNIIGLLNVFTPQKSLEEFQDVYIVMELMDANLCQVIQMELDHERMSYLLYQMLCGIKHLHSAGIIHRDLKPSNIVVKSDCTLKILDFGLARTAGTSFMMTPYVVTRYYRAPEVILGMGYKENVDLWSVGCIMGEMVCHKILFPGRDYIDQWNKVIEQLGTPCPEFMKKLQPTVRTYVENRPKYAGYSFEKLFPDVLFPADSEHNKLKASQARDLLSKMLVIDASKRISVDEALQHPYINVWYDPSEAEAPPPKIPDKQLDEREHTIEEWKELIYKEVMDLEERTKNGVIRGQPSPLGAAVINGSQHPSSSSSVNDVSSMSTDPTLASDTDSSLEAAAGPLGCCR

[17] = biological target: Vascular endothelial growth factor receptor 2 (Homo sapiens, UniProt P35968); experiment: Inhibition of human vascular endothelial growth factor receptor 2; outline: as §1
[18] = biological target: Mitogen-activated protein kinase 9 (Homo sapiens, UniProt P45984); experiment: Inhibition of human c-Jun N-terminal kinase 2; outline: as §1
[19] = biological target: Tyrosine-protein kinase ABL1 (Homo sapiens, UniProt P00519); experiment: Inhibition of human c-Abl; outline: as §1
Tyrosine-protein kinase ABL1, sequence (P00519 whole entry): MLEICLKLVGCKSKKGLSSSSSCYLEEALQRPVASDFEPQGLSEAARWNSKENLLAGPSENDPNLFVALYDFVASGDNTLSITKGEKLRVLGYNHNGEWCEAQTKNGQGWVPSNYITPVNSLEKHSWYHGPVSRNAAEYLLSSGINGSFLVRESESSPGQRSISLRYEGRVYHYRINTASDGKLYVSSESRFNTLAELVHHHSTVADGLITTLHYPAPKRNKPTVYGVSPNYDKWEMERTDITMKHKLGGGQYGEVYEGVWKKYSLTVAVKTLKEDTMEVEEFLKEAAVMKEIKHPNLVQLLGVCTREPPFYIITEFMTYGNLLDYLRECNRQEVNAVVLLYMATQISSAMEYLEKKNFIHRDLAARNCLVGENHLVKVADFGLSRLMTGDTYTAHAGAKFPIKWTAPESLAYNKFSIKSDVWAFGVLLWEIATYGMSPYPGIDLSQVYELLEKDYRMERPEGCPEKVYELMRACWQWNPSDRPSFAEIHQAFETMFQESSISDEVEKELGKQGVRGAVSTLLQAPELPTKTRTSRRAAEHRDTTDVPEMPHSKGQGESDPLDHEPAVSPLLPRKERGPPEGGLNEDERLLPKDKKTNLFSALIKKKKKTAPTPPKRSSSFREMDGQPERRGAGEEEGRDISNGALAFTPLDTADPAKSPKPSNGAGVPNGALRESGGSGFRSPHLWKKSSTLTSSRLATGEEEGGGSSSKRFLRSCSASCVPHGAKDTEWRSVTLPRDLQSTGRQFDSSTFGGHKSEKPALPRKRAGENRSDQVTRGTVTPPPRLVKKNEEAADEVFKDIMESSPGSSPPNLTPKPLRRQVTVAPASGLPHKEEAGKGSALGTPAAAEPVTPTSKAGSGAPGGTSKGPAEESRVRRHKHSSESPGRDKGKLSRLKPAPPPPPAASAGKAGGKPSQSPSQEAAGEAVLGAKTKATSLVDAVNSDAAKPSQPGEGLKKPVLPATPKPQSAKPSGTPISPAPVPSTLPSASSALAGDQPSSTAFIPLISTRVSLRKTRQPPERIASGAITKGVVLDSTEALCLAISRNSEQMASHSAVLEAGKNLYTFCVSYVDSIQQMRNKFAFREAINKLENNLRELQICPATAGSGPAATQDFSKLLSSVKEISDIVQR

Homo sapiens = species: Homo sapiens; experiment: Inhibition of LPS/IFN-gamma stimulated TNF-alpha release in human peripheral blood mononuclear cells after 3h of incubation.; type: functional, cell-based
Outline: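 Human PBMCs from healthy volunteers incubated with inhibitor and stimulated with LPS/IFN-γ for 3 h. TNF-α in supernatants measured by ELISA; IC50 derived.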

Rattus norvegicus [20] = experiment: Dose required to inhibit bovine nasalseptum type II collagen induced arthritis in rats after administration on day 13; type: functional; conditions: 312 h
Outline: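 Female WAG×BUF/F1 rats immunized intradermally with bovine nasal septum type II collagen in Freund's incomplete adjuvant; swelling starts ~10 days after immunization. Oral dosing once daily for 10 days, beginning day 13 when swelling was nearly maximal. ED50 (mg/kg p.o.) derived for inhibition of joint swelling.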

Cytochrome P450 2C9, sequence (P11712 whole entry): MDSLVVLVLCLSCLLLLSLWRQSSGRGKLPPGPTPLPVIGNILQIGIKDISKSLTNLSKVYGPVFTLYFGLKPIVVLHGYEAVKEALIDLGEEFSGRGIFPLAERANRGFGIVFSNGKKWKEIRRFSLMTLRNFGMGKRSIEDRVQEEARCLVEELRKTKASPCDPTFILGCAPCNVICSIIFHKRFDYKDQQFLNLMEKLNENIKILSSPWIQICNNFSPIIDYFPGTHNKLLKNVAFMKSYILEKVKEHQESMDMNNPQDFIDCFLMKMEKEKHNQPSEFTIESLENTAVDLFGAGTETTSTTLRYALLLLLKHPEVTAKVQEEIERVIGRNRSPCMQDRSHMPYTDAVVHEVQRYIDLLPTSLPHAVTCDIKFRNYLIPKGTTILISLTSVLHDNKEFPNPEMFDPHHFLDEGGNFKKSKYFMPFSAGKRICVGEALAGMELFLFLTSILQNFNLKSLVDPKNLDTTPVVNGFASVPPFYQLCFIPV

## C[C@H](Nc1cc(-c2sc(C3CCN(C)CC3)nc2-c2ccc(F)cc2)ccn1)c1ccccc1
[1]
  bioavailability: 20.3%
[2]
  half-life: 12.5 h
Cytochrome P450 2C9
  IC50: > 2000 nM
Cytochrome P450 3A4
  IC50: > 2000 nM
Cytochrome P450 1A2
  IC50: > 2000 nM
[3]
  IC50: > 10000 nM
Cytochrome P450 2D6
  IC50: > 2000 nM
[4]
  IC50: > 10000 nM
[5]
  IC50: 1100 nM
[6]
  IC50: 700 nM
[7]
  IC50: > 10000 nM
[8]
  IC50: > 10000 nM
Mus musculus [9]
  ED50: 2.06 mg/kg
Mus musculus [10]
  Inhibition: 88%
[11]
  IC50: 18 nM
[12]
  IC50: > 80000 nM
[13]
  IC50: 2100 nM
Rattus norvegicus [14]
  Swelling: 57%
[15]
  IC50: 8000 nM
[16]
  IC50: 1900 nM
[17]
  IC50: 1700 nM
[18]
  IC50: 261 nM
[19]
  IC50: > 10000 nM
Homo sapiens
  IC50: 0.6 nM
Rattus norvegicus [20]
  ED50: 7 mg/kg

## CN1CCC(O)(c2cn(-c3ccnc(NC4CCCC4)n3)c(-c3cccc(C(F)(F)F)c3)n2)CC1
[1]
  bioavailability: 23.2%
[2]
  half-life: 3.5 h
Cytochrome P450 2C9
  IC50: > 2000 nM
Cytochrome P450 3A4
  IC50: > 2000 nM
Cytochrome P450 1A2
  IC50: > 2000 nM
[3]
  IC50: > 10000 nM
Cytochrome P450 2D6
  IC50: > 2000 nM
[4]
  IC50: > 10000 nM
[7]
  IC50: > 10000 nM
Mus musculus [9]
  ED50: 1.07 mg/kg
Mus musculus [10]
  Inhibition: 94%
[11]
  IC50: 29 nM
[12]
  IC50: > 80000 nM
Rattus norvegicus [14]
  Swelling: 58%
[15]
  IC50: > 10000 nM
[16]
  IC50: > 10000 nM
[17]
  IC50: > 10000 nM
[18]
  IC50: 4660 nM
[19]
  IC50: > 10000 nM
Homo sapiens
  IC50: 1 nM
Rattus norvegicus [20]
  ED50: 9.51 mg/kg

## CN1CCC(O)(c2nc(-c3ccc(F)cc3)c(-c3ccncc3)s2)CC1
Homo sapiens
  IC50: 145 nM

## C[C@H](Nc1cc(-c2oc(C3(O)CCN(C)CC3)nc2-c2ccc(F)cc2)ccn1)c1ccccc1
Mus musculus [10]
  Inhibition: 21%
[11]
  IC50: 9 nM
Homo sapiens
  IC50: 3 nM

## CN1CCC(O)(c2nc(-c3ccc(F)cc3)c(-c3ccncc3)o2)CC1
Homo sapiens
  IC50: 180 nM

## C[C@H](Nc1cc(-c2sc(C3(O)CCN(C)CC3)nc2-c2ccc(F)cc2)ccn1)c1ccccc1
Mus musculus [10]
  Inhibition: 94%
[11]
  IC50: 5 nM
Homo sapiens
  IC50: 1 nM

## C[C@H](Nc1nccc(-n2cc(C3(O)CCN(C)CC3)nc2-c2ccc(F)cc2)n1)c1ccccc1
Mus musculus [10]
  Inhibition: 94%
[11]
  IC50: 4 nM

## Fc1ccc(-c2nc(C3CCNCC3)cn2-c2ccnc(NC3CCCCC3)n2)cc1
Mus musculus [10]
  Inhibition: 29%
[11]
  IC50: 5 nM
Homo sapiens
  IC50: 0.8 nM

## FC(F)(F)c1cccc(-c2nc(C3CCNCC3)cn2-c2ccnc(NC3CCCCC3)n2)c1
Mus musculus [10]
  Inhibition: 77%
[11]
  IC50: 8 nM
Homo sapiens
  IC50: 2 nM

## C[C@H](Nc1nccc(-n2c(-c3ccc(F)cc3)nc3nc(N4CCN(C)CC4)ccc32)n1)c1ccccc1
Mus musculus [10]
  Inhibition: 83%
[11]
  IC50: 6 nM
Homo sapiens
  IC50: 1 nM

## C[C@H](Nc1nccc(-c2oc(C3(O)CCN(C)CC3)nc2-c2ccc(F)cc2)n1)c1ccccc1
Mus musculus [10]
  Inhibition: 19%
[11]
  IC50: 11 nM
Homo sapiens
  IC50: 8 nM

## C[C@H](Nc1cc(-c2[nH]c(C3(O)CCN(C)CC3)nc2-c2ccc(F)cc2)ccn1)c1ccccc1
Mus musculus [10]
  Inhibition: 42%
[11]
  IC50: 7 nM
Homo sapiens
  IC50: 3 nM

## CN1CCC(O)(c2nc(-c3ccc(F)cc3)c(-c3ccncc3)[nH]2)CC1
Homo sapiens
  IC50: 15 nM

## C[C@H](Nc1nccc(-c2[nH]c(C3(O)CCN(C)CC3)nc2-c2ccc(F)cc2)n1)c1ccccc1
[1]
  bioavailability: 10%
Mus musculus [10]
  Inhibition: 83%
[11]
  IC50: 2 nM
Homo sapiens
  IC50: 0.1 nM

## CN1CCN(c2ccc3c(n2)nc(-c2ccc(F)cc2)n3-c2ccnc(NC3CCCC3)n2)CC1
[1]
  bioavailability: 72.8%
[2]
  half-life: 4.1 h
Cytochrome P450 2C9
  IC50: > 2000 nM
Cytochrome P450 3A4
  IC50: > 2000 nM
Cytochrome P450 1A2
  IC50: > 2000 nM
[3]
  IC50: > 10000 nM
Cytochrome P450 2D6
  IC50: > 2000 nM
[4]
  IC50: > 10000 nM
[7]
  IC50: > 10000 nM
[8]
  IC50: > 10000 nM
Mus musculus [9]
  ED50: 1.41 mg/kg
Mus musculus [10]
  Inhibition: 94%
[11]
  IC50: 15 nM
[12]
  IC50: > 80000 nM
[13]
  IC50: > 10000 nM
Rattus norvegicus [14]
  Swelling: 55%
[15]
  IC50: > 10000 nM
[16]
  IC50: 1500 nM
[17]
  IC50: > 10000 nM
[18]
  IC50: 47 nM
[19]
  IC50: > 10000 nM
Homo sapiens
  IC50: 1 nM
Rattus norvegicus [20]
  ED50: 4.22 mg/kg

— ChEMBL document CHEMBL1147483, “Novel p38 inhibitors with potent oral efficacy in several models of rheumatoid arthritis” (Bioorg Med Chem Lett, 2004)
